Measurements gathered from unrelated publications.
Target: Muscle, skeletal receptor tyrosine-protein kinase (MUSK, Homo sapiens, UniProt O15146)
Residues used in one study (O15146 24-869): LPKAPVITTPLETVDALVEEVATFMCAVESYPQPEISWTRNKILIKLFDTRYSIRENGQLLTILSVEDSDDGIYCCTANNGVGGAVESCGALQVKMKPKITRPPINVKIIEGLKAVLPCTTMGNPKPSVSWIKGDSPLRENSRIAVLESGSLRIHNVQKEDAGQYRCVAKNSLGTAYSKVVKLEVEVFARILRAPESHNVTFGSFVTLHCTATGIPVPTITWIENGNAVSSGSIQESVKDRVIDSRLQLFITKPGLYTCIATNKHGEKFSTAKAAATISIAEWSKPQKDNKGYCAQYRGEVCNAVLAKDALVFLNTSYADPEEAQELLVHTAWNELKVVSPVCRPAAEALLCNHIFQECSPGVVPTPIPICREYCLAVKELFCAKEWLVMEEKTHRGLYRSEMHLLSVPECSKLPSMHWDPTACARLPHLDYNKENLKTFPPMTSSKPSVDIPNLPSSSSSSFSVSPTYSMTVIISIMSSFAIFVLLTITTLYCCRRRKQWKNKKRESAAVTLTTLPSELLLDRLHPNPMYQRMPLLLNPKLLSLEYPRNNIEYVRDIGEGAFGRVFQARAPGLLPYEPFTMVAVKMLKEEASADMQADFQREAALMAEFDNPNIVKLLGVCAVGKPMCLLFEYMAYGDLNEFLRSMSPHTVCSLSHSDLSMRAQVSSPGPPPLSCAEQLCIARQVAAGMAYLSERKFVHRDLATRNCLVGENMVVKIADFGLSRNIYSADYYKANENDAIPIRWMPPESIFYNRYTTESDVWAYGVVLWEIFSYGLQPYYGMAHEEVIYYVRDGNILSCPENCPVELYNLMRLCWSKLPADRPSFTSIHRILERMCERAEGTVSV

SMILES | test | conditions | remaining binding
O=C(NS(=O)(=O)c1ccc(NCC2CCOCC2)c([N+](=O)[O-])c1)c1ccc(N2CCN(Cc3ccc(C(F)(F)F)cc3-c3ccc(Cl)cc3)CC2)cc1Oc1cnc2[nH]ccc2c1 | cell-free assay, competition with immobilised ligand | 1 µM | 98%
CC1CCCN1c1nccc(-c2cnn3ncccc23)n1 (stereo not shown) | binding | 1 µM | 100%
CNC(=O)[C@@H]1CC[C@@H](n2c(-c3ccc4cnccc4c3)nc3ccc(C(=O)NCc4cccc(C(N)=O)c4)cc32)C1 | binding, competition with immobilised ligand | 1 µM | 90%
N[C@@H]1CCN(c2nccc(-c3cnn4ncccc34)n2)C1 | binding | 1 µM | 100%
O=C(Nc1c[nH]nc1C(=O)NC1CCNCC1)c1cc(F)cc(F)c1 | binding, competition with immobilised ligand | 1 µM | 88%
O=C(NCCCN1CCOCC1)c1ccc(Nc2nccc(-c3cc4ccccc4s3)n2)cc1 | binding, competition with immobilised ligand | 1 µM | 77%
COc1cnc(Nc2cccc(S(N)(=O)=O)c2)nc1N1CCN(c2ccccc2)C(=O)C1 | binding, competition with immobilised ligand | 1 µM | 99%
N#Cc1ccc(Nc2ccc3[nH]c(=O)[nH]c3c2)c(Cl)c1 | cell-free assay, competition with immobilised ligand | 1 µM | 100%
c1cncc(-c2cccc(Nc3nccc(NC4CCCCC4)n3)c2)c1 | binding, competition with immobilised ligand | 10 µM | 86%
CCCCN(CCCC)C(=O)CN1C[C@@H](c2cc(OC)c3c(c2)OCO3)[C@H](C(=O)O)[C@H]1CC(C)(C)CCC | cell-free assay, competition with immobilised ligand | 1 µM | 78.7%
c1cnn2ncc(-c3ccnc(N4CCC45COC5)n3)c2c1 | binding | 1 µM | 80%
COc1ncc2cc3ccccc3nc2c1C#N | cell-free assay, competition with immobilised ligand | 5 µM | 100%
O=C(NCc1ncc(C(F)(F)F)cc1Cl)c1ccc2c(c1)C1(CCS(=O)(=O)CC1)[C@@H](C1CC1)N2S(=O)(=O)c1ccc(F)cc1 | cell-free assay, competition with immobilised ligand | 1 µM | 79%
C[C@@H](c1ccc(-n2cnc3c(N)ncnc32)cc1)N1CCc2nn(C)c(Cc3ccccc3)c2C1=O | binding, competition with immobilised ligand | 0.1 µM | 68%
CN([C@@H]1CCc2c(CC(=O)O)c3cc(S(C)(=O)=O)ccc3n2C1)S(=O)(=O)c1ccc(F)cc1 | cell-free assay, competition with immobilised ligand | 1 µM | 100%
CN(C)c1nccc(-c2cnc3ncccn23)n1 | binding | 1 µM | 83%
FC(F)(F)Oc1cccc(-c2cnc3ccc(-c4ccncc4)nn23)c1 | cell-free assay, competition with immobilised ligand | 5 µM | 99%
C[C@@H]1CCN(c2nccc(-c3cnn4ncccc34)n2)C1 | binding | 1 µM | 92%
O=C(c1ccc(Nc2nccc(-c3cc4ccccc4s3)n2)cc1)N1CCC(N2CCCC2)CC1 | binding, competition with immobilised ligand | 1 µM | 72%
CN(CCCC(F)(F)F)c1nccc(-c2cnn3ncccc23)n1 | binding | 1 µM | 100%
CCC(=O)N[C@H]1CC[C@@H](C(=O)N(C)c2ccc(-c3nc4ccccc4o3)cc2)C1 | cell-free assay, competition with immobilised ligand | 1 µM | 100%
O=C(c1ccc(Nc2ncc(Cl)c(-c3ccc(Cl)s3)n2)cc1)N1CCC(N2CCCC2)CC1 | binding, competition with immobilised ligand | 1 µM | 57%
